Bioassay records: PubChem, several laboratories
SENP8 block-1 = blocks the human protease SENP8; Q96LD8; purified SENP8, Z-RLRGG-aminoluciferin cleavage, luminescence; inhibition, % at 10 µM; actives 1.2% (n = 330,000); in the data active = inhibition above about 50%
SENP7 inh = inhibitors of human SENP7 protease; actives 1.5% (n = 330,000); inhibition, % at 5 µM; Q9BQF6; recombinant SENP7, Z-RLRGG-aminoluciferin luminescence, 40 min;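 active = inhibition above about 50% at the single test dose, limit read from the data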;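 note: plate controls were DMSO with enzyme for no effect and no enzyme buffer wells for full effect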
Platelet DG rel = platelet dense granule release activity; human platelet-rich plasma, SFLLRN dense granule ATP release, luminescence; inhibition, %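 (compounds screened at 7.5 µM in platelet-rich plasma)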; actives 0.22% (n = 300,000);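 active = mean replicate score, as percent of positive control, at or above 50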
SENP6 block = SENP6 protease inhibition | actives 1.8% (n = 330,000) | inhibition, % at 10 µM | Recombinant SENP6 catalytic domain, aminoluciferin luminescence;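 active = inhibition above about 50% at the single tested dose, limit read from the data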;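 note: plate controls were DMSO wells with enzyme for no effect and DMSO wells lacking enzyme for full effect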
SENP8 block-2 = SENP8 (human) protease inhibition; actives 0.64% (n = 360,000); inhibition, % at 20 µM; recombinant SENP8, Nedd8 substrate fluorescence; in the data active = inhibition mostly above about 40%, no sharp cut-off; inactive = mostly below about 27%
SENP1 inh = inhibitors of human SENP1 SUMO protease catalytic domain. recombinant SENP1 catalytic domain, CyPet-SUMO1-YPet FRET cleavage. inhibition, % at 10 µM. actives 0.21% (n = 360,000);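 active = inhibition at least 30% at 10 µM, raw YFP signal under a set limit, fluorescence ratio 0.5 to 1.5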;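 note: 0% = enzyme with DMSO and 100% = no enzyme wells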
Target sequence (Q9P0U3 419-644 limits assumed): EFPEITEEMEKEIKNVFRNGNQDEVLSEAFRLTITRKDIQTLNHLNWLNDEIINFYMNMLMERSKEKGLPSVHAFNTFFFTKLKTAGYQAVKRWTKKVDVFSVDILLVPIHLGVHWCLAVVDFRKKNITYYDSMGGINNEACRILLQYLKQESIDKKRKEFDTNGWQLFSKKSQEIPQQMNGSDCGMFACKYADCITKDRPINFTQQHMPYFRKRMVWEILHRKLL
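System: Recombinant human SENP1 catalytic domain, His6-tagged | Incubation: Enzyme reaction for 50 min at room temperature, dark | Medium: Tris pH 8 with BME, BSA, NP40 and catalase | Also added: 25 nM SUMO1 FRET substrate | Compound: 10 µM single point, 0.5% DMSO | Measured by: FRET fluorescence in CFP and YFP emission channels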
SENP8 confirm = confirmation of human SENP8 protease inhibitors | shares compounds with SENP7 inh | Recombinant SENP8, Z-RLRGG-aminoluciferin luminescence, 60 min | inhibition, % at 12.5 µM | actives 40% (n = 6,200) | AID 488912;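 active = mean inhibition across replicates above about 50%, limit read from the data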
SENP6 conf = human SENP6 inhibition, confirmed; shares compounds with SENP7 inh; recombinant SENP6, Z-RLRGG-aminoluciferin luminescence; inhibition, % at 12.5 µM; actives 58% (n = 6,200); AID 488915
SENP7 confirm = human SENP7 inhibition, confirmed; recombinant SENP7, Z-RLRGG-aminoluciferin luminescence, 40 min; inhibition, % at 12.5 µM; actives 69% (n = 6,200); AID 488917; shares compounds with SENP7 inh
Casp3 SENP sel = inhibits human caspase-3 in SENP selectivity test. purified caspase-3, Z-DEVD-aminoluciferin luminescence, 60 min. inhibition, % at 12.5 µM. actives 60% (n = 6,200). AID 488918. shares compounds with SENP7 inh;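 active = mean inhibition above about 50%, limit read from the data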;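 note: plate controls were enzyme with DMSO for no effect and wells without caspase-3 for full effect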
Target sequence (P42574 28-227 limits assumed): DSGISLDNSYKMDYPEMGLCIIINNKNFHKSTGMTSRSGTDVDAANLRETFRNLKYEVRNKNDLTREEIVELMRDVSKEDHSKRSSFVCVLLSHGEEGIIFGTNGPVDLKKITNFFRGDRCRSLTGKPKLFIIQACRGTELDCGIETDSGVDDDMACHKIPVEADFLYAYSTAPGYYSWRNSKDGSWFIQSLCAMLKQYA
Luc interf = luminescence interference (SENP counter-screen); shares compounds with SENP7 inh; Pre-incubated SENP8/Z-RLRGG-aminoluciferin, luciferase luminescence interference; inhibition, % at 12.5 µM; actives 39% (n = 6,200); AID 488919;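 active = mean inhibition above about 50% when retested at one dose, limit read from the data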;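 note: plate controls were DMSO wells with completed reaction for no effect and substrate without enzyme for full effect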
* marks the source's active call; other numbers are inactive results; i = inactive; . = no result shown. In the library only some 2.6% were active in any assay of this set; here they are far more common.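 Rule for the calls, unless noted: active = mean inhibition above about 50% in the one-dose retest (limit read from the data); inactive = the rest.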

SMILES	SENP8 block-1	SENP7 inh	Platelet DG rel	SENP6 block	SENP8 block-2	SENP1 inh	SENP8 confirm	SENP6 conf	SENP7 confirm	Casp3 SENP sel	Luc interf
Cc1ccc(Nc2ccccc2)cc1	-5.5	2.7	-6.4	-18.8	18.0	2.0	.	.	.	.	.
CCOC(=O)C1CCN(Cc2ccccn2)CC1	3.7	1.2	-11.5	10.3	.	.	.	.	.	.	.
N#Cc1ccsc1NC(=O)CN(Cc1ccccc1)Cc1ccccc1	-3.1	2.7	13.8	-11.8	21.6	0.5	.	.	.	.	.
O=C(Nc1nc2ccccc2[nH]1)C1CC1	-6.2	-13.0	0.9	-31.7	20.8	0.8	.	.	.	.	.
Nc1nc(SCc2cccc([N+](=O)[O-])c2)n[nH]1	-2.7	1.0	-2.4	-13.4	18.7	-1.6	.	.	.	.	.
c1ccc2nc(-c3nc4ccccc4[nH]3)ccc2c1	96.6*	99.7*	82.8*	96.9*	-468.9	2.1	94.8*	97.5*	103.4*	98.2*	48.9
CCN(CC)S(=O)(=O)c1ccc(N2C(=O)Nc3ccccc3N2O)cc1	-5.6	-3.3	1.6	-12.1	16.6	1.3	.	.	.	.	.
CCS(=O)(=O)c1ccc2oc(Nc3ccccc3C)nc2c1	69.4*	78.8*	38.5	80.8*	8.8	0.5	82.2*	80.8*	97.0*	91.6*	84.1*
CCCCN(C)C(=O)c1cc2cc3ccc(OC)cc3nc2s1	91.3*	95.5*	1.1	91.4*	-334.1	1.1	90.6*	96.7*	101.4*	96.3*	54.2*
CCOc1ccc(/C=N/O)cc1	7.9	-2.5	0.5	-7.3	9.7	1.2	.	.	.	.	.
COc1ccc(C(=O)NNC(=S)NC(=O)c2ccc(Br)o2)cc1OC	-0.9	6.7	-1.3	0.2	14.0	0.4	.	.	.	.	.
O=c1c(-c2ccccc2)c[nH]n1-c1cccc([N+](=O)[O-])c1	75.5*	68.3*	5.5	78.5*	7.8	1.1	73.3*	72.5*	94.1*	90.4*	73.9*
COc1ccc(OCc2cccc(C(=O)O)c2)cc1	96.5*	99.5*	13.5	97.6*	18.7	0.6	99.9*	100.9*	103.3*	99.3*	99.2*
CCOC(=O)N1CCN(C(=O)c2noc3c2COc2ccccc2-3)CC1	42.9	53.7*	2.0	60.9*	-3.3	2.3	43.5	38.0	77.6*	75.1*	24.8
Nc1ncnc2c1ncn2[C@@H]1O[C@H](COS(=O)(=O)O)[C@@H](O)[C@H]1O	-1.0	8.6	.	-13.6	0.6	0.8	.	.	.	.	.
Fc1ccccc1-c1nc(-c2ccncc2)no1	77.2*	84.2*	-7.8	84.9*	15.1	1.5	81.9*	83.7*	97.9*	89.9*	71.9*
NC1(C#Cc2ccc3c(=O)c4ccccc4sc3c2)CCCCC1	35.6	12.3	.	43.7	-231.0	-59.8	.	.	.	.	.
Cc1ccc(C(=O)c2ccc(C)cc2)cc1	-10.6	8.3	-36.6	-25.2	12.5	1.1	.	.	.	.	.
CCC(=O)Nc1ccc2oc(-c3cccc(C)c3)nc2c1	94.0*	97.7*	.	99.2*	i	1.6	5.2	98.3*	103.0*	95.9*	74.7*
Cc1ccc(C(=O)/C=C\C(=O)c2ccc(C)cc2)cc1	.	.	21.8	.	22.9	-0.4	.	.	.	.	.
CCn1c(C)nc2cc(-c3nc4n(n3)Cc3ccccc3-4)ccc21	96.4*	100.5*	96.7*	95.5*	-6.0	-2.6	99.2*	99.8*	103.0*	98.6*	86.1*
